CHRM5 antagonist: blocks acetylcholine activation of human M5 receptor. P08912. CHO-hM5 cells, Fluo-8 calcium fluorescence, ACh EC80. inhibition, % at 3 µM. actives 0.59% (n = 360,000). AID 624040;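 active = inhibition above a per-plate cutoff, the mean of that plate's test compounds plus 3 SD, cut at about 27% in these data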;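 also: 0% = acetylcholine EC80 with DMSO and 100% = DMSO without agonist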
Target sequence (P08912 whole entry, looked up): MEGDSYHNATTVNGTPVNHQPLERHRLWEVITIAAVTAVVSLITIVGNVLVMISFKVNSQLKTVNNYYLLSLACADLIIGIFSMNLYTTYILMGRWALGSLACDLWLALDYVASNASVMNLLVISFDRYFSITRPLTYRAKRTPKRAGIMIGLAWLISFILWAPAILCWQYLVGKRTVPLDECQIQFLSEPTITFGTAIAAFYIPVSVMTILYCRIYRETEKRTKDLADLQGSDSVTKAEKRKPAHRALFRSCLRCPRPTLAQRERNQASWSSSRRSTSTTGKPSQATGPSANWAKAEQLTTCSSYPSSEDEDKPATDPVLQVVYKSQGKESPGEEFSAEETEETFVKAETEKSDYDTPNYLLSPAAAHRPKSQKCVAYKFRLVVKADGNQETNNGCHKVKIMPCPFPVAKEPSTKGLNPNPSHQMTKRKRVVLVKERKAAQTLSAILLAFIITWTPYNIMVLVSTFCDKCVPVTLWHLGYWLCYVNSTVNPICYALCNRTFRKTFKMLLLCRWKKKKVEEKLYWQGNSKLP
CHRM5 agonist: agonists of human muscarinic M5 receptor (CHRM5). AID 624037. CHO-K1 hM5 cells, Fluo-8 calcium fluorescence; 0% DMSO wells, 100% maximal acetylcholine response. actives 0.19% (n = 360,000). P08912. activation, % at 3 µM;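 active = activation above the run's mean over test compounds plus 3 SD, cut at about 23% in these data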;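 also: signal is peak over basal fluorescence ratio across the kinetic read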
M5 PAM: CHRM5 positive allosteric modulation. P08912. activation, % at 3 µM. CHO-K1 hM5, Fluo-8 calcium, ACh EC20 PAM; 0% = ACh EC20, 100% = ACh EC100. actives 0.3% (n = 360,000);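 active = activation above the run cutoff, the mean activation of all test compounds plus 3 SD, cut at about 18% in these data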
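system = human M5 receptor in CHO-K1 cells | compound = one concentration, 3 µM final (nominal) | schedule = Post-acetylcholine fluorescence recording 140 s | signal = Fluo-8 calcium dye fluorescence, kinetic read | benchmarks = low control EC20 acetylcholine (0%), high control EC100 acetylcholine (100%) | repeats = singlicate, one well per test compound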
M4 ag: agonists of human muscarinic M4 receptor (CHRM4); P08173; CHO-K1 hM4/Gqi5, Fluo-8 calcium fluorescence; vehicle 0%, full acetylcholine response 100%; activation, % at 3 µM; actives 0.14% (n = 360,000); AID 624127;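 active = activation above the run mean over all test wells plus 3 SD, cut at about 32% in these data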;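 also: peak over basal fluorescence ratio per well then scaled between controls; 0% = DMSO wells and 100% = acetylcholine at EC100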
M4 PAM: positive allosteric modulators of human muscarinic M4 receptor; P08173; CHO-K1 hM4/Gqi5, Fluo-8 calcium fluorescence, ACh EC20; 0% = ACh EC20, 100% = maximal ACh; activation, % at 3 µM; actives 0.4% (n = 360,000);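 active = activation above its plate's cutoff, the mean activation of sample wells plus 3 SD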
CHRM4 antagonist: antagonists of human muscarinic M4 receptor (CHRM4) | inhibition, % at 3 µM | AID 624125 | CHO-hM4 cells, ACh EC80, Fluo-8 calcium fluorescence | actives 0.73% (n = 360,000);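 active = inhibition above its plate's cutoff, the mean inhibition of sample wells plus 3 SD, cut at about 27% in these data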;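 also: 0% = acetylcholine EC80 with DMSO and 100% = DMSO without agonist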
The depositor's hits bear a star. Rows were chosen to be rich in hits. Some 1.8% of all compounds tested hit in one or more screens of this group.

What do the screens show for `Cc1nc2sc(C(c3ccc(Cl)cc3)N3CC(C)OC(C)C3)c(O)n2n1` (centres undefined)?
CHRM5 antagonist: 7; CHRM5 agonist: -2; M5 PAM: -4; M4 ag: 2; M4 PAM: 17*; CHRM4 antagonist: -2

What do the screens show for `Cc1ccc(OCC(=O)OCC(=O)Nc2sccc2C(N)=O)cc1C`?
CHRM5 antagonist: 32*; CHRM5 agonist: 10; M5 PAM: -18; M4 ag: 16; M4 PAM: -11; CHRM4 antagonist: 23

Results for COc1ccc(N2CC(C(=O)Nc3c4c(nn3-c3ccc(OC)cc3)CS(=O)(=O)C4)CC2=O)cc1 (centres undefined) ?
CHRM5 antagonist: -15; CHRM5 agonist: -2; M5 PAM: -2; M4 ag: 0; M4 PAM: 20*; CHRM4 antagonist: -11

How did C[C@]12C=CC(=O)C=C1CC[C@H]1[C@@H]3C[C@@H](O)[C@](O)(C(=O)CO)[C@@]3(C)C[C@H](O)[C@@]12F do in these assays?
CHRM5 antagonist: 0; CHRM5 agonist: 48*; M5 PAM: -18; M4 ag: 4; M4 PAM: 1; CHRM4 antagonist: -22

What do the screens show for `CCn1c(=Nc2ccc(N3CCOCC3)cc2)ccc2ccccc21`?
CHRM5 antagonist: 67*; CHRM5 agonist: 11; M5 PAM: -24; M4 ag: 1; M4 PAM: 0; CHRM4 antagonist: -2

Results for CC(C)CNC(=S)NNC(=O)CC(C)O (centres undefined) ?
CHRM5 antagonist: -1; CHRM5 agonist: -2; M5 PAM: 18*; M4 ag: 0; M4 PAM: -5; CHRM4 antagonist: 5

What do the screens show for `CCNC(=O)N1CCC(n2nccc2NC(=O)CCCc2ccccc2)CC1`?
CHRM5 antagonist: -6; CHRM5 agonist: -2; M5 PAM: -1; M4 ag: 2; M4 PAM: 1; CHRM4 antagonist: 5

How did O=C1CCC(c2ccccc2)(C2CCN(Cc3ccccc3)CC2)C(=O)N1 (centres undefined) do in these assays?
CHRM5 antagonist: 99*; CHRM5 agonist: -1; M5 PAM: -18; M4 ag: 1; M4 PAM: -18; CHRM4 antagonist: 99*

What do the screens show for `Cc1noc(C)c1C(=O)N1CCC1(C)C(=O)NS(=O)(=O)c1cccc(Cl)c1` (centres undefined)?
CHRM5 antagonist: 14; CHRM5 agonist: 3; M5 PAM: 3; M4 ag: 0; M4 PAM: 6; CHRM4 antagonist: -5

How did CC1OC2CC(=O)OC2C2=C1C(=O)c1c(O)cccc1C2=O (centres undefined) do in these assays?
CHRM5 antagonist: 45*; CHRM5 agonist: 20; M5 PAM: 2; M4 ag: 8; M4 PAM: 6; CHRM4 antagonist: 29*

What do the screens show for `CCOc1ccccc1C(=O)OCC(=O)NCC1CCCCC1`?
CHRM5 antagonist: -6; CHRM5 agonist: -5; M5 PAM: 2; M4 ag: -3; M4 PAM: -9; CHRM4 antagonist: 42*

How did Cc1cc(N2C(=O)C(=O)/C(=C(/O)c3ccc(F)cc3)C2c2ccc(F)cc2)no1 (centres undefined) do in these assays?
CHRM5 antagonist: -12; CHRM5 agonist: 0; M5 PAM: 21*; M4 ag: 0; M4 PAM: 12; CHRM4 antagonist: 2

What do the screens show for `O=C(CN1CCN(Cc2ccc3c(c2)OCO3)CC1)Nc1ccc(N2CCOCC2)cc1`?
CHRM5 antagonist: 6; CHRM5 agonist: 2; M5 PAM: -3; M4 ag: 0; M4 PAM: -9; CHRM4 antagonist: -8

What do the screens show for `CCCS(=O)(=O)c1nc(S(=O)(=O)c2ccc(Cl)cc2)c(N2CCC(O)CC2)s1`?
CHRM5 antagonist: -5; CHRM5 agonist: -2; M5 PAM: -4; M4 ag: 5; M4 PAM: 1; CHRM4 antagonist: -3

How did CN(c1ccc(F)cc1)S(=O)(=O)c1ccc(Cl)c(C(=O)NCC(c2ccco2)N2CCCCC2)c1 (centres undefined) do in these assays?
CHRM5 antagonist: -3; CHRM5 agonist: -3; M5 PAM: 7; M4 ag: 4; M4 PAM: -2; CHRM4 antagonist: -3

Results for CC(C)(O)C#Cc1ccc(CN2CCN(C3CCCCC3)C(CCO)C2)cc1 (centres undefined) ?
CHRM5 antagonist: 2; CHRM5 agonist: -8; M5 PAM: -2; M4 ag: 1; M4 PAM: -10; CHRM4 antagonist: 16

What do the screens show for `CS(=O)(=O)c1ccccc1-c1nnc(NC(=O)c2ccco2)o1`?
CHRM5 antagonist: -3; CHRM5 agonist: 0; M5 PAM: 0; M4 ag: 0; M4 PAM: -4; CHRM4 antagonist: 39*

How did Cc1sc2nc(CN3CCOCC3)nc(N3CCOCC3)c2c1C do in these assays?
CHRM5 antagonist: -3; CHRM5 agonist: -2; M5 PAM: -3; M4 ag: 0; M4 PAM: 8; CHRM4 antagonist: 3

What do the screens show for `Cc1cc(Cl)c(S(=O)(=O)N2CCSCC2)cc1OCC(N)=O`?
CHRM5 antagonist: -16; CHRM5 agonist: 3; M5 PAM: -1; M4 ag: 4; M4 PAM: 19*; CHRM4 antagonist: 1

How did O=C1CC(NS(=O)(=O)c2ccc([N+](=O)[O-])cc2)CN1c1ccc(Cl)cc1 (centres undefined) do in these assays?
CHRM5 antagonist: 0; CHRM5 agonist: 0; M5 PAM: 0; M4 ag: 11; M4 PAM: 1; CHRM4 antagonist: -23

What do the screens show for `CCCCc1ccc(/C=C2/C(=O)ON=C2c2ccccc2)s1`?
CHRM5 antagonist: -10; CHRM5 agonist: 0; M5 PAM: 11; M4 ag: 2; M4 PAM: 27*; CHRM4 antagonist: -8

What do the screens show for `N#CC(C#N)=C1C=CC=CN1/C(=C\c1ccco1)C(=O)c1ccc(Cl)cc1`?
CHRM5 antagonist: 8; CHRM5 agonist: -3; M5 PAM: 2; M4 ag: 3; M4 PAM: -12; CHRM4 antagonist: 55*

How did CC(=O)N1c2ccccc2Sc2ccccc21 do in these assays?
CHRM5 antagonist: 17; CHRM5 agonist: -19; M5 PAM: -9; M4 ag: -1; M4 PAM: -10; CHRM4 antagonist: 10

What do the screens show for `O=C(CN(C(=O)c1csnn1)c1ccc(F)c(Cl)c1)NCc1ccc2c(c1)OCO2`?
CHRM5 antagonist: -14; CHRM5 agonist: -2; M5 PAM: 13; M4 ag: 1; M4 PAM: 8; CHRM4 antagonist: -9

Results for Cc1ccccc1N1Cc2ccccc2C1=O ?
CHRM5 antagonist: -4; CHRM5 agonist: 0; M5 PAM: 4; M4 ag: 1; M4 PAM: 2; CHRM4 antagonist: -13

Bioassay records as filed in PubChem.
